Screening data from PubChem BioAssay.
b-catenin transl = modulators of beta-catenin nuclear translocation. HeLa beta-catenin nuclear translocation, immunofluorescence imaging. nuclear translocation activity, % at 5 µM. actives 0.3% (n = 190,000);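 active = nuclear translocation activity above 50% at 5 µM, with a well cell count of 50 or more; inconclusive = wells under 50 cells across six images, flagged as toxic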;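 note: per-cell ratio of nuclear to cytoplasmic median beta-catenin stain intensity; plate controls were DMSO negative control for no effect and GSK-3 inhibitor IX positive control for full effect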
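Assay system: human HeLa cells, native beta-catenin; doses: 5 µM primary, 0.02–20 µM confirmation; incubation: compound treatment 24 h, 37°C, 5% CO2; technique: fluorescence imaging of beta-catenin antibody stain plus DAPI; measure: % activation, nuclear-to-cytoplasmic median beta-catenin signal ratio per cell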
Insulin prom up = MIN6 insulin promoter up-regulation | actives 0.3% (n = 190,000) | z-score at 5 µM | MIN6 insulin promoter-GFP reporter, high-content imaging; hits give high values | AID 1625;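 active = z-score above 3 at 5 µM with at least 500 cells counted in the well; inconclusive = wells under 500 cells, flagged as cytotoxic or low count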
Autophagy HCS = modulators of autophagy; actives 0.98% (n = 190,000); AID 463193; calls only at 10 µM (by protocol); MEF GFP-LC3 puncta imaging; test concentration mostly 10 µM;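 active = percentage of spot-positive cells more than 3 SD above its plate mean, without a fluorescence outlier flag or 80% toxicity; inconclusive = no clear call, values can overlap the other calls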;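 note: spot-positive cell cutoff set from DMSO-treated cells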
Tb hexokinase = blocks Trypanosoma brucei hexokinase 1 activity | actives 0.11% (n = 220,000) | recombinant TbHK1, G6PDH-coupled NADH A340 | inhibition, % at 10 µM;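 active = inhibition of 50% or more in the single-dose primary screen; inactive = inhibition below 50%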
MT stabilize HCS = stabilizes microtubules in HeLa cells; HeLa tubulin immunostaining HCS, 24 h; share of cells brighter than vehicle mean+2SD; % tubulin-high responders, % at 10 µM; actives 0.83% (n = 200,000);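 active = plate Z-score above 3 for both tubulin-high and condensed-nucleus cell shares, with cell loss under 80%, at 10 µM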;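 note: anti alpha tubulin signal scored within the nucleus-defined area of each cell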
* = called active by the depositor; i = inactive; u = inconclusive; x = not tested or not shown; + = active, no number. Only some compounds are listed: those with a hit (about 1.9% of all), similar ones and a draw of the others.

SMILES | b-catenin transl | Insulin prom up | Autophagy HCS | Tb hexokinase | MT stabilize HCS
CC(C)(C)NC(=O)C(c1ccccn1)N(C(=O)c1csnn1)C1CCCC1 (configuration not stated) | 0 | 0.18 | x | -14 | x
CC1(C)Oc2ccc(C(=O)NC3CCCC3)cc2N(CC(=O)N2CCOCC2)C1=O | -4 | 0.64 | + | 4 | 4
CCOc1cc(C#N)c(NC(=O)c2cccnc2Cl)cc1OCC | -3 | 0.52 | i | 0 | 3
O=c1nc2n(c3ncccc13)CCCCC2 | -5 | 0.42 | i | 9 | 2
COc1cccc(-c2noc(-c3ccoc3C)n2)c1 | -1 | -0.17 | i | -10 | 3
COc1ccc(C2=Nn3c(nnc3-c3ccccc3OC)SC2)cc1OC | 58* | -3.3 | i | -18 | 16*
CCCCCCN(C(=O)CCCCCN1C(=O)NC(c2ccc(-c3ccccc3)cc2)C(C(=O)OCc2ccccc2)=C1C)C(C)C(=O)NCCCC (configuration not stated) | -4 | -0.33 | + | 38 | 5
Cc1ccc2c(c1)Oc1ccc(NC(=O)CCl)cc1C(=O)N2 | 0 | 0.7 | + | 2 | 7
CC(C)N1CCc2c(sc(NC(=O)c3nc4ccccc4s3)c2C(N)=O)C1 | -3 | 0.29 | i | -2 | 3
CCCn1nnc(NC(=O)c2cccc(OCC(C)C)c2)n1 | -3 | 0.46 | i | 5 | 2
CCn1c(O)c(/C=N/N=C2CCCC2)c2ccc(C3=NNC(=O)CC3)cc21 | -2 | -0.53 | i | -14 | 2
CCOC(=O)c1cc2oc(C(c3nnnn3C3CCCCC3)N3CCOCC3)cc2[nH]1 (configuration not stated) | 37 | x | + | -8 | 11
Cc1ccc(C(=O)c2cc([N+](=O)[O-])ccc2N2CC(C)OC(C)C2)cc1 (configuration not stated) | -2 | -0.05 | i | -10 | 20
COc1cc(/C=N/n2cnc3scc(-c4cccs4)c3c2=O)cc(OC)c1OC | 2 | 0.21 | i | -12 | 30*
N#Cc1c(N(CCO)CCO)nc(N)c2c(N)nc3c(c12)CC(=O)N3CC1CCCO1 (configuration not stated) | 0 | -0.53 | x | -26 | x
O=C(c1cc(S(=O)(=O)N2CCOCC2)c(Cl)cc1Cl)N1CCCCC1 | -6 | -0.28 | i | 4 | 2
CC(C)c1ccc(CNC(=O)C(=O)NCCCn2ccnc2)cc1 | -1 | -1.6 | i | 1 | 4
CCN1C(=O)/C(=C/c2cc(C)n(C)c2C)SC1=Nc1ccc(OC)cc1 | x | x | i | -26 | 4
COc1ccccc1NCC(=O)NNC(C)C(=O)Nc1cccc(Cl)c1 (configuration not stated) | -1 | -0.27 | + | 13 | 1
CCC(C)SCC(=O)Nc1ccc(S(=O)(=O)N2CCOCC2)cc1OC (configuration not stated) | -1 | -0.18 | x | -5 | x
CCn1c2ccccc2c2cc(NC(=O)c3ccc(C)c([N+](=O)[O-])c3)ccc21 | 2 | -2.2 | i | -1 | 11
COc1ccc2c(Cl)c(C(=O)N/N=C/c3c(C)[nH]c4ccccc34)sc2c1 | 78* | 0.14 | i | -23 | 22*
O=C(Nc1ccccc1Cl)O/N=C/c1ccncc1 | x | x | i | 3 | 1
Brc1ccc(-c2ccc(/C=N/Nc3nc(N4CCOCC4)nc(N4CCOCC4)n3)o2)cc1 | -3 | 0.14 | + | -6 | 3
Cc1sc(NC(=O)c2sc3nc4c(C)cccc4cc3c2N)c(C#N)c1C | x | x | + | -9 | 7
SMILES | b-catenin transl | Insulin prom up | Autophagy HCS | Tb hexokinase | MT stabilize HCS
CN(C)c1ccc(/C=C2\SC(=S)N(Nc3ncc(C(F)(F)F)cc3Cl)C2=O)cc1 | 3 | x | + | -4 | 10
O=C(NC(=S)Nc1cccc(Cl)c1N1CCCCC1)c1ccco1 | 4 | -0.7 | i | -1 | 39*
COc1cc(C(=O)Nc2ccccn2)cc(OC)c1OC | 0 | 0.77 | i | -4 | 3
CCCCC(=O)Nc1ccc2c(c1)nc1n2CCSC1 | -7 | 3.2* | i | -7 | 3
O=C1NC(=Nc2ccc(F)cc2)CS1 | 0 | -0.58 | + | -10 | 5
COc1cccc(CN2C(=O)c3cccc(N)c3C2=O)c1 | -1 | -0.3 | i | 0 | 2
CCN(Cc1cc(OC)c(OC)c(OC)c1)C(=S)Nc1cccc(SC)c1 | 0 | -0.31 | x | -6 | x
O=C(NCC1CCCO1)c1cc2c(s1)CS(=O)(=O)C2 (configuration not stated) | 1 | 0.02 | + | 5 | 3
O=C1/C(=C/c2ccc(C(=O)O)cc2)CCC/C1=C\c1ccc(C(=O)O)cc1 | x | 0.99 | i | -11 | 2
Cc1cc(-c2cc(C(=O)NCc3ccccc3)on2)nc(NC2CCCC2)n1 | 1 | -0.41 | x | -11 | x
CC(C)(C)c1ccc(NC(=O)Cn2cnc3cc([N+](=O)[O-])ccc3c2=O)cc1 | 1 | 0.3 | + | 0 | 2
COc1ccc2oc(C(=O)c3ccccc3)c(NC(=O)CN3CCN(C)CC3)c2c1 | -3 | -2.2 | + | -40 | 1
